ALR H2O2 inh: inhibitors of human ALR sulfhydryl oxidase, primary screen, biochemical, H2O2 detection, HRP-luminol luminescence, single point | purified ALR, DTT oxidation | FAD-linked sulfhydryl oxidase ALR (Homo sapiens), P55789 | 3.8% of 290,000 active | inhibition, % (test concentration not listed);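 active = mean replicate inhibition above about 79%, with every replicate also reaching it, limit read from the data; inconclusive = only one of the two criteria met; inactive = mean below limit and not every replicate reaching it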
Target sequence (P55789 whole entry, looked up): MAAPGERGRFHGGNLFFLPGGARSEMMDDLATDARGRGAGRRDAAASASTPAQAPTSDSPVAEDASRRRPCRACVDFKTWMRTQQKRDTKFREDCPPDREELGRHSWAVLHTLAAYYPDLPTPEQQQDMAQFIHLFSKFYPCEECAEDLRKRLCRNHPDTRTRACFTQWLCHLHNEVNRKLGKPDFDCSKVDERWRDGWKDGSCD
FAS TE block: FAS thioesterase domain inhibitors, primary screen, biochemical, fluorescence intensity, uHTS | Fatty acid synthase (Homo sapiens), P49327 | recombinant FAS-TE, OMFH fluorogenic substrate, fluorescence endpoint | inhibition, % at 15 µM | 0.67% of 360,000 active | AID 602261, 2012;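 active = compounds whose normalised, plate-corrected inhibition of enzyme fluorescence in the single-dose primary screen is 50% or more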;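 also: 0% = DMSO with enzyme and 100% = substrate without enzyme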
HDAC3 inh: HDAC3 deacetylase inhibitors, primary screen, biochemical, fluorescence, cell-free homogeneous. Histone deacetylase 3 (Homo sapiens), O15379. recombinant HDAC3, fluorogenic peptide/trypsin coupled. inhibition, % at 8.3 µM. AID 2718, 2010. 0.15% of 320,000 active; in the data active = inhibition above about 26%, passing the limit was not always enough; inconclusive = no clear call, values can overlap the other calls
Target sequence (O15379 whole entry, looked up): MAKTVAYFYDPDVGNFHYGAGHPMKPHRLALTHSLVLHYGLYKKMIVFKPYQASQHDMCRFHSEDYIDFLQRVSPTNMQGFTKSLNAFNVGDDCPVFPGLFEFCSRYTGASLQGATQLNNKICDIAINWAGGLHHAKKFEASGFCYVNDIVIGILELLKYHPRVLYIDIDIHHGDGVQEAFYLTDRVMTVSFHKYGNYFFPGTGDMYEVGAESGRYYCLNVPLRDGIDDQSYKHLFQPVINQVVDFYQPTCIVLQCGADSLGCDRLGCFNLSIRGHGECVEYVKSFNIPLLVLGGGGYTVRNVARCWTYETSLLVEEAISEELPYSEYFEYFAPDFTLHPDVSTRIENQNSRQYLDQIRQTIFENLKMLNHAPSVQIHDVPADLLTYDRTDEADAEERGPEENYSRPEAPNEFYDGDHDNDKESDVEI
UCH37 inh: inhibitors of human UCH37 deubiquitinase, primary screen, biochemical, Ub-AMC cleavage, fluorescence | 0.33% of 330,000 active | AID 588478, 2011 | purified proteasome/UCH37 | inhibition, % (no concentration beside the values);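 active = mean inhibition over replicate wells above about 20%, limit read from the data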;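 also: 0% = compound-free wells with enzyme and 100% = wells lacking proteasome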
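System: Proteasome-associated human UCH37 deubiquitinase; Input: 0.15 nM proteasome in added enzyme buffer; Also added: Ub-AMC substrate from 1 µM stock; Incubation: 30 min compound-proteasome preincubation then 25 min substrate reaction, room temperature; Detection: fluorescence, ex 355 nm, em 460 nm; Read-out: % inhibition of Ub-AMC cleavage fluorescence; Benchmarks: no-proteasome and no-compound wells.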
PfM18AAP inh: PfM18AAP inhibitors, malaria aminopeptidase, primary screen, biochemical, QFRET, recombinant enzyme; M18 aspartyl aminopeptidase (Plasmodium falciparum 3D7); H-Glu-NHMec fluorogenic cleavage; inhibition, % at 7.35 µM; 1.2% of 290,000 active; AID 1822, 2009;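 active = inhibition above the campaign mean inhibition over all tested compounds plus 3 SD, cut at about 28% in these data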;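 also: 0% = plate median of test compound wells and 100% = 2 mM ZnCl2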
Rtt109 Vps75: inhibitors of C. albicans Rtt109/Vps75 HAT, primary screen, biochemical, ThioGlo CoA-SH fluorescence, plate reader | purified Rtt109/Vps75, 4 h | inhibition, % at 34.9 µM | Histone acetyltransferase RTT109 (Candida albicans (strain SC5314 / ATCC MYA-2876)), … | AID 540336, 2011 | 0.16% of 330,000 active;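 active = inhibition of at least 50% in every replicate; inconclusive = best replicate reaches 50% inhibition but some replicates fall short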
Starred values were filed as active, the others as inactive; u = inconclusive; x = no result given. Hits are enriched below; roughly 4.6% of the tested compounds scored in any of these assays.

SMILES	ALR H2O2 inh	FAS TE block	HDAC3 inh	UCH37 inh	PfM18AAP inh	Rtt109 Vps75
Cc1cc(C)n2nc(C(=O)N3CCCC(Nc4ccc(C(C)C)cc4)C3)cc2n1 (centres undefined)	97*	-4	-4	-25	7	-6
CCc1cc2c(nc1CC)CCN(CCC(C)=NOC[C@H]1O[C@H](c3ccccc3)C=C[C@@H]1Oc1ccc(OC)cc1)C2	x	x	x	1	x	x
Cc1ccc(C=NNC(=O)C(C)Oc2ccccc2[N+](=O)[O-])s1 (centres undefined)	x	x	x	6	x	x
COc1ccccc1[C@@H]1C(c2cccc(Cl)c2)=NN(c2ccc(Br)cc2)[C@H]1C(=O)N1CCOC1=O	x	22	-6	-124	-9	-7
CCOc1c(Cl)cc(C=NO)cc1OC	x	x	x	5	x	x
Cc1nc2ccc(S(=O)(=O)NC(C(=O)Nc3nccs3)C(C)C)cc2s1 (centres undefined)	92*	-8	2	0	-1	2
O=c1c2cn[nH]c2nc(SCc2ccc3c(c2)OCCO3)n1-c1ccccc1	6	-101	-1	0	4	7
O=C(NN=Cc1cc(Cl)cc([N+](=O)[O-])c1O)c1ccc2c(c1)OCO2	x	x	x	8	x	x
O=C(CSc1nnc(-c2ccco2)c(-c2ccco2)n1)Nc1ccccc1	99*	0	1	3	32*	14
O=C(O)c1ccccc1Nc1ccccc1	99*	0	-2	0	x	6
COc1ccc(C)cc1NC(=O)CSCc1ccccc1C	10	16	0	1	-2	1
Cc1ccc(-n2c(N)c(-c3nc4ccccc4n3C)sc2=S)cc1	10	21	1	-3	-40	6
CSc1ccc(/C=C2\C(=N)N3N=C(CC(=O)N4CCCCC4)SC3=NC2=O)cc1	96*	-6	-7	x	4	0
CC(CC(=O)Nc1ccc(N(C)C)cc1)=NNC(=O)c1cnccn1	x	x	x	5	x	x
C=CCC(=O)N1CCCC(CCC(=O)NCc2ccccc2F)C1 (centres undefined)	-9	-3	-5	1	0	3
Cc1ccc2c(c1)c1c(n2CC(O)Cn2c(C)nc3ccccc32)/C(=N\O)CCC1 (centres undefined)	4	21	28*	x	-13	-6
Cc1cccc(NC(=S)NN=Cc2ccc(Cl)c([N+](=O)[O-])c2)c1	x	x	x	6	x	x
COc1ccc(O)c(C=NN=C2C(=O)Nc3ccccc32)c1	x	x	x	4	x	x
Cc1ccc(S(=O)(=O)NCCc2nnc3ccc(SCC(=O)Nc4nc(C)cs4)nn23)cc1	98*	-4	1	5	-2	u
Cc1cc(Br)cc(C=NNC(=O)c2ccc3c(c2)OCO3)c1O	x	x	x	2	x	x
CN(C)c1ccc(NC(=O)CSc2nnc(-c3ccco3)c(-c3ccco3)n2)cc1	x	0	-14	6	31*	20
O=C(N/N=C/c1c(O)n(-c2ccc(Cl)cn2)c(=O)c2ccccc12)c1ccncc1	80*	-6	11	4	10	4
COc1ccc(NCC(=O)N/N=C/C2CCCCC2)cc1	92*	-6	4	x	4	14
CCOc1cc(C=NNC(=O)C(=O)Nc2cc(Cl)ccc2C)ccc1O	x	x	x	-1	x	x
CCCCCn1c(Br)nc2c1c(=O)n(CC(N)=O)c(=O)n2C	92*	-2	-3	5	-8	-13
SMILES	ALR H2O2 inh	FAS TE block	HDAC3 inh	UCH37 inh	PfM18AAP inh	Rtt109 Vps75
O=C(O)C(c1ccccc1)N1C(=O)/C(=C/c2cccs2)SC1=S (centres undefined)	98*	-6	3	9	27	14
CN(C)c1ccc(C=Nc2cnn(C)c2C(N)=O)cc1	98*	-4	1	3	5	6
COc1cccc(-c2nc(CS(=O)(=O)CC(=O)NC3CCCC3)c(C)o2)c1	98*	2	10	-1	-1	9
O=c1cc(CN2CCN(c3ccc(F)cc3)CC2)nc2sccn12	98*	-3	1	-3	4	2
CCS(=O)(=O)N1CCN=C1SCc1cccc(F)c1	48	-3	-8	6	2	4
CCn1c(O)c(C=NN=Cc2ccccc2)c2ccc(C3=NNC(=O)CC3)cc21	x	x	x	8	x	x
O=C(CCl)NN=C(c1ccccc1)c1ccccc1	94*	8	2	3	11	0
CC(C)(C)NC(=O)NC(=O)CN1CCN(c2ccc(O)cc2)CC1	94*	-2	9	1	26	-1
CCn1c(SCC(=O)N/N=C/c2cc(OC)c(O)c(OC)c2)nc2ccccc21	99*	-10	5	x	19	7
C=CCC[C@H](Cc1ccc(F)cc1)C(=O)OC[C@@H](NC(=O)[C@@H](CC=C)CC(=O)N[C@@H](CO)Cc1ccccc1)C(C)(C)C	-3	9	32*	2	x	-12
CC(=NNC(=O)Cc1ccc(F)cc1)c1ccc(O)cc1	x	x	x	-1	x	x
O=C(NN=Cc1ccc(OC(F)F)cc1)c1ccc(CSc2nc3ccccc3[nH]2)cc1	x	x	x	2	x	x
COc1ccc(CC(=O)NN=C(C)c2cccnc2)cc1	x	x	x	1	x	x
COc1cc(C2CC(=O)N3CN(c4ccccc4C)CSC3=C2C#N)cc(OC)c1OC (centres undefined)	-16	x	-2	x	33*	x
COc1ccc(Cl)cc1C(=O)Nc1ccncc1	-9	-1	1	5	-4	5
COc1cccc(NC(=O)CSCc2cc(=O)n3nc(C4CC4)sc3n2)c1	99*	-10	3	2	-15	6
CC(C)c1c(C(=O)NN=Cc2ccccc2OCc2c(F)cccc2Cl)nnn1-c1nonc1N	x	x	x	2	x	x
CCCS(=O)(=O)N1CCN=C1SCc1cccnc1	99*	-11	-5	2	1	x
COc1cc(-c2cc(C(=O)O)c3cc4ccccc4cc3n2)cc(OC)c1OC	x	-7	x	x	x	x
Cc1noc(C)c1S(=O)(=O)NCCCN1CCN(Cc2ccccc2)CC1	10	x	-1	x	-9	x
Cc1ccc(NC(=O)CSc2n[nH]c(-c3ccncc3)n2)c(C)c1	1	-6	0	3	-18	14

Assay outcomes as filed in PubChem.
